Source: ChEMBL document CHEMBL1142135, “Multidrug resistance conferred by novel DNA polymerase mutations in human cytomegalovirus isolates” (Antimicrob Agents Chemother, 2007)

What was measured:
Format in all cases: functional, organism-based
Human betaherpesvirus 5 [1] = assay: Antiviral activity against Human CMV T2241 in HFF cells by SEAP assay; settings: Human betaherpesvirus 5, T2241, HFF
Summary of the method: (§1)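 Cell-free stocks of AD169-derived recombinant viruses were inoculated at MOI 0.01 to 0.03 onto human foreskin fibroblasts. Cultures were grown without drug or with twofold increasing concentrations of GCV, FOS or CDV for 7 days. Supernatant SEAP activity was then measured. IC50 was derived by linear regression. Values are means and standard deviations of 7 to 23 replicate experiments.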

Human betaherpesvirus 5 [2] = assay: Antiviral activity against Human CMV T2211 in HFF cells by SEAP assay; settings: Human betaherpesvirus 5, T2211, HFF; summary of the method: as §1
Human betaherpesvirus 5 [3] = assay: Antiviral activity against Human CMV T2233 in HFF cells by SEAP assay; settings: Human betaherpesvirus 5, T2233, HFF; summary of the method: as §1
Human betaherpesvirus 5 [4] = assay: Antiviral activity against Human CMV T2293 in HFF cells by SEAP assay; settings: Human betaherpesvirus 5, T2293, HFF; summary of the method: as §1
Human betaherpesvirus 5 [5] = assay: Antiviral activity against Human CMV T2291 in HFF cells by SEAP assay; settings: Human betaherpesvirus 5, T2291, HFF; summary of the method: as §1
Human betaherpesvirus 5 [6] = assay: Antiviral activity against Human CMV T2311 in HFF cells by SEAP assay; settings: Human betaherpesvirus 5, T2311, HFF; summary of the method: as §1
Human betaherpesvirus 5 [7] = assay: Antiviral activity against Human CMV AD169 in HFF cells by PRA; settings: Human betaherpesvirus 5, AD169, HFF
Human betaherpesvirus 5 [8] = assay: Antiviral activity against Human CMV T2293 in HFF cells by PRA; settings: Human betaherpesvirus 5, T2293, HFF
Human betaherpesvirus 5 [9] = assay: Antiviral activity against Human CMV T2291 in HFF cells by PRA; settings: Human betaherpesvirus 5, T2291, HFF
Human betaherpesvirus 5 [10] = assay: Antiviral activity against Human CMV T2311 in HFF cells by PRA; settings: Human betaherpesvirus 5, T2311, HFF
Human betaherpesvirus 5 [11] = assay: Antiviral activity against Human CMV Towne in MRC5 cells by PRA; settings: Human betaherpesvirus 5, Towne
Summary of the method: (§2)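 Plaque reduction in human lung MRC-5 fibroblasts, 80 to 100% confluent, infected with 50 PFU cell-free virus. Plates centrifuged 600 × g for 30 min, then 1 h at 37°C, 5% CO2. Inoculum removed; grown in duplicate with 0.625–160 μM GCV, 6.25–1,600 μM FOS or 0.0625–16 μM CDV in 0.8% carboxymethyl cellulose medium. Plaques counted at 7 days for IC50. Repeated 8–11 times; mean and SD.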

Human betaherpesvirus 5 [12] = assay: Antiviral activity against Human CMV T2296 in MRC5 cells by PRA; settings: Human betaherpesvirus 5, T2296, MRC5; summary of the method: as §2
Human betaherpesvirus 5 [13] = assay: Antiviral activity against Human CMV T2287 in MRC5 cells by PRA; settings: Human betaherpesvirus 5, T2287, MRC5; summary of the method: as §2

| SMILES | IC50 (Human betaherpesvirus 5 [1]) [µM] | IC50 (Human betaherpesvirus 5 [2]) [µM] | IC50 (Human betaherpesvirus 5 [3]) [µM] | IC50 (Human betaherpesvirus 5 [4]) [µM] | IC50 (Human betaherpesvirus 5 [5]) [µM] | IC50 (Human betaherpesvirus 5 [6]) [µM] | IC50 (Human betaherpesvirus 5 [7]) [µM] | IC50 (Human betaherpesvirus 5 [8]) [µM] | IC50 (Human betaherpesvirus 5 [9]) [µM] | IC50 (Human betaherpesvirus 5 [10]) [µM] | IC50 (Human betaherpesvirus 5 [11]) [µM] | IC50 (Human betaherpesvirus 5 [12]) [µM] | IC50 (Human betaherpesvirus 5 [13]) [µM] |
| --- | --- | --- | --- | --- | --- | --- | --- | --- | --- | --- | --- | --- | --- |
| O=C(O)P(=O)(O)O [FOSCARNET] | 42 | 41 | 45 | 32 | 274 | 308 | 78 | 122 | 431 | 732 | 62.8 | 63.4 | 486 |
| Nc1nc2c(ncn2COC(CO)CO)c(=O)[nH]1 [GANCICLOVIR] | 1.4 |  | 1.4 | 5.6 | 7.1 | 30.2 | 1.9 | 10 | 4.1 | 12.4 | 4.9 | 5.4 | 30.1 |
| Nc1ccn(C[C@@H](CO)OCP(=O)(O)O)c(=O)n1 [CIDOFOVIR] | 0.3 | 0.2 | 0.3 | 5.2 | 0.7 | 4.7 | 0.9 | 4.9 | 3.3 | 8.9 | 0.3 | 0.6 | 1.8 |
